Hits are enriched below; roughly 5.5% of the tested compounds scored in any of these assays.
PostGolgi yeast: phenotypic screen on post-Golgi transport, primary screen; post-Golgi transport phenotypic cell assay; 98,000 tested, 0.9% active; AID 739, 2007; inhibition, % at 10 µM;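 further: yeast cells grown in 1536-well plates; yeast grown about 18 h at 30C before absorbance read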
PostGolgi ctrl: growth inhibition of yeast control strain, primary screen, counter-screen for post-Golgi transport modulator project | efflux-deficient yeast background strain, growth absorbance A615, 16 h | inhibition, % at 10 µM | 98,000 tested, 5% active | AID 738, 2007
E coli WT exp: growth inhibitors of wild-type E. coli, primary screen, strain BW25113, expanded library, OD600. OD600 absorbance. growth inhibition, % at 100 µM. 98,000 tested, 0.15% active. AID 710, 2007;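 active means growth inhibition above about 50% at one test dose, limit read from the data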;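 further: growth measured after 20 h incubation at 37 °C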
tolC growth inh: growth inhibitors of E. coli tolC mutant, primary screen, strain BW25113 ΔtolC::kan, 384-well | OD615 | growth inhibition, % at 10 µM (by protocol) | 65,000 tested, 2.2% active;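 active means growth inhibition at or above a cutoff equal to the mean over every tested compound plus 3 SD, cut at about 60% in these data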;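 further: growth measured after 20 h incubation at 37 °C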
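Signal: optical density read at 615 nm; Assay system: E. coli ΔtolC::kan strain BW25113; Times: 20 h incubation with compound, 37 °C; Dosing: 10 µM final, single dose.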
PLAP activator: PLAP enzyme activators, biochemical, luminescence, HTS | Alkaline phosphatase, placental type (Homo sapiens), P05187 | AID 696, 2007 | purified PLAP enzyme, luminescent substrate read-out; hits give high values | 96,000 tested, 1.2% active | activation fold at 20 µM; in the data active means activation fold above about 2
HePTP inhibitor: inhibitors of human HePTP phosphatase, primary screen, biochemical, absorbance, leukemia target | Tyrosine-protein phosphatase non-receptor type 7 (Homo sapiens), P35236 | recombinant HePTP phosphatase activity, OD absorbance | inhibition, % at 20 µM | 110,000 tested, 0.64% active | AID 521, 2006; in the data active means inhibition above about 50%;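 further: plate controls were vehicle for no effect and reference inhibitor for full effect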
Target sequence (P35236 whole entry, looked up): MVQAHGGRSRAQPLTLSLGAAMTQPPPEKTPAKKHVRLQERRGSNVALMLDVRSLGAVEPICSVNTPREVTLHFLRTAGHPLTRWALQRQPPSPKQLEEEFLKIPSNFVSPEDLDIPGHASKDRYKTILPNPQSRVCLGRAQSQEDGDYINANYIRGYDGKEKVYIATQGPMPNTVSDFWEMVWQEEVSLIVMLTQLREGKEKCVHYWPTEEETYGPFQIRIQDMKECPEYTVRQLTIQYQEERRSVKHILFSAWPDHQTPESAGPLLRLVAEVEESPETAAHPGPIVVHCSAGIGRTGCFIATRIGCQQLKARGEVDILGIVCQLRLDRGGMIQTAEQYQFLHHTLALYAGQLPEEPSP
The depositor's hits bear a star; / = no result shown. Unless noted, no stated cut-off is given here; in the data, active means inhibition above about 30%; inactive means the rest.

SMILES | PostGolgi yeast | PostGolgi ctrl | E coli WT exp | tolC growth inh | PLAP activator | HePTP inhibitor
c1ccc(CN2CCN(c3nc4ccccc4n4cnnc34)CC2)cc1 | -3.5 | 34.0* | 8.0 | 3.7 | 1.7 | 3.8
Cc1nnc(NC(=O)CN2C(=O)c3ccccc3S2(=O)=O)s1 | -0.3 | 3.9 | -7.0 | 4.9 | 2.1* | 9.9
COc1ccc2c(c1OC)C(=O)OC2CC(=O)c1ccc(O)c(I)c1 (stereo unspecified) | / | / | / | / | / | -3.1
[O-]/[N+](=C/c1ccc(F)cc1)c1ccccc1 | 9.8 | 32.7* | 7.0 | -15.8 | 1.1 | 0.3
CCC(=O)N1CCN(c2nc3ccc([N+](=O)[O-])cc3s2)CC1 | / | / | / | / | / | -0.1
COc1ccc(-n2c(C)n[nH]c2=O)cc1OC | -8.1 | 2.6 | 4.0 | / | 0.8 | /
COc1ccc(CNC(=O)COC(=O)C2=COCCO2)cc1 | 37.3* | 9.6 | 1.0 | / | 0.9 | /
COc1cc(OC)cc(-c2cc3nc(C)cc(N4CCN(C(=O)c5ccco5)CC4)n3n2)c1 | -11.2 | 30.2* | -2.0 | / | 1 | /
COc1ccc(/C=C/C(=O)c2ccc(Br)cc2)c(OC)c1 | / | / | / | / | / | 5.0
COc1ccccc1N1Cc2ccccc2C1 | 4.8 | 24.2 | 3.0 | / | 1.5 | /
CCCn1c2c(c(O)c(C(=O)Nc3ncccc3C)c1=O)CCCC2 | -2.1 | 43.4* | 1.0 | 49.8 | 1.2 | 10.0
O=C1CCCC2=C1C(c1ccco1)Nc1ccccc1N2 (stereo unspecified) | / | / | / | / | / | 4.6
COc1ccc(S(=O)(=O)Cc2ccc(C(=O)N3CCN(c4ccccc4)CC3)o2)cc1 | 1.5 | 1.7 | -3.0 | 19.6 | 1.3 | 1.9
Cc1sc(CO)c(Sc2ccccc2)c1C(=O)O | 0.7 | 34.0* | 2.0 | -29.6 | 1.1 | 10.3
O=C1C2C3C=CC(C3)C2C(=O)N1c1ncn[nH]1 (stereo unspecified) | 8.7 | 35.2* | -8.0 | 1.0 | 1 | 5.1
C=CCNc1sc(C(=O)c2ccccc2)c(N)c1-c1nc2ccccc2s1 | -4.7 | 20.1 | -21.0 | / | 1 | /
Cc1cc(Br)ccc1NC(=O)c1cccc([N+](=O)[O-])c1C | / | / | / | / | / | -11.5
O=C(CN1CCN(c2ccccc2)CC1)Nc1ccc(Oc2ccccc2)cc1 | 3.7 | 41.7* | -21.0 | / | 0.9 | /
COc1ccc(-c2cc(C(=O)NN)c3cc(Br)ccc3n2)cc1 | / | / | / | / | / | 2.5
O=C(c1ccc([N+](=O)[O-])cc1Cl)N1CCN(c2ccc(F)cc2)CC1 | / | / | / | / | / | -12.1
O=C1C=CC(=O)C(/C(=C/NCc2ccccc2)[N+](=O)[O-])=C1 | / | / | / | / | / | 104.0*
CC(C)(C)C(=O)Nc1ccc(C(=O)Nc2ccc(NC(=O)c3ccc(NC(=O)C(C)(C)C)cc3)c(Cl)c2)cc1 | / | / | / | / | / | -5.6
O=C(COc1ccccc1[N+](=O)[O-])Nc1ccc(-c2nc3ncccc3o2)cc1 | / | / | / | / | / | 65.0*
COc1ccc(CCNC(=O)C(=O)NCc2cccnc2)cc1 | / | / | / | / | / | 4.2
Cc1ccc(NC(=O)/C=C/c2ccco2)cc1C | / | / | / | / | / | 6.6
SMILES | PostGolgi yeast | PostGolgi ctrl | E coli WT exp | tolC growth inh | PLAP activator | HePTP inhibitor
COc1cccc(OCCn2cc(C(=O)c3ccco3)c3ccccc32)c1 | -3.6 | 28.2 | -12.0 | 43.4 | 1.2 | 8.8
N#CC1=C(N)NC(SCc2ccc(Cl)cc2)=C(C#N)C12CCCCC2 | 47.7* | 18.5 | -5.0 | 7.1 | 0.9 | 6.0
Cc1sc(NC(=O)c2ccc(F)cc2)c(C(N)=O)c1C | / | / | / | / | / | -3.6
CCOC(=O)c1cc2sc(C)cc2n1C(C)C(=O)OCC (stereo unspecified) | 11.7 | 16.8 | 6.0 | 61.5* | 1.5 | 15.4
O=C(Nc1ccc(OC(F)F)cc1)Nc1cccc(C(F)(F)F)c1 | 78.6* | 64.0* | 25.0 | / | 0.9 | /
CC1CCCCN1C(=O)CSc1ccc(-c2ccc(F)cc2)nn1 (stereo unspecified) | -5.0 | 44.8* | -5.0 | 18.7 | 1.5 | 6.1
COc1cc2c(cc1NC(=O)CSc1nc3ccccc3[nH]1)oc1ccccc12 | 2.4 | 74.5* | -12.0 | / | 1.3 | /
COC(=O)c1[nH]c2cc(OC)ccc2c1NC(=O)CN1CCN(c2cccc(C)c2)C(C)C1 (stereo unspecified) | -0.1 | 36.9* | -4.0 | 16.4 | 1.3 | -0.2
C(=N\c1nc2ccccc2s1)/c1ccc(/C=N/c2nc3ccccc3s2)cc1 | / | / | / | / | / | 1.9
Cc1cc(OCC(=O)Nc2ccc3oc(-c4ccncc4)nc3c2)ccc1Cl | 6.0 | 3.6 | -1.0 | 7.9 | 0.9 | 10.9
O=C1NN(c2ccccc2)C(=O)/C1=C/c1ccc([N+](=O)[O-])o1 | / | / | / | / | / | 102.7*
Cc1nc(NCCO)c(C#N)c2c1COC(C)(C)C2 | 3.1 | 19.5 | 1.0 | 15.9 | 1.1 | -4.0
Cn1c(NCCCO)nc2c(c1=O)C1(CCCCC1)Cc1ccccc1-2 | 7.8 | 36.0* | -3.0 | 56.2 | 1.5 | 7.5
COc1ccc(C(=O)CSc2nnc(COc3ccc(Cl)cc3Cl)o2)cc1 | / | / | / | / | / | 7.5
COc1ccc(NCN2C(=O)C3C4C=CC(C4)C3C2=O)cc1 (stereo unspecified) | / | / | / | / | / | -7.6
N#CC(C(=O)C1CCCCC1)c1nc2ccccc2[nH]1 (stereo unspecified) | -4.1 | 47.0* | 0.0 | 24.0 | 0.8 | 6.7
Fc1cccc(Cl)c1Cn1nnc(-c2ccc(N3CCOCC3)cc2)n1 | -0.6 | 13.0 | -5.0 | / | 1.1 | /
Clc1ccc(Nc2ccc(-n3ccnc3)nn2)cc1Cl | 8.6 | 34.3* | -2.0 | / | 0.8 | /
COc1ccc2nc(SCC(=O)Nc3cc(C)on3)[nH]c2c1 | 37.1* | 20.9 | 5.0 | / | 2.2* | /
CC1CCC(C(C)C)C(OC(=O)CSc2nnc(N)s2)C1 (stereo unspecified) | 4.0 | 32.3* | 7.0 | / | 0.8 | /
O=C1NC(=O)N(c2ccccc2)C(=O)/C1=C/c1ccc(-c2ccccc2C(=O)O)o1 | / | / | / | / | / | -7.2
Cc1ccc(OCC(=O)Nc2ccc(I)cc2C)c(C)c1 | / | / | / | / | / | 6.5
Fc1ccccc1Nc1nc2ccccc2n2nnnc12 | 3.0 | 50.9* | -4.0 | / | 0.9 | /
Cc1cc(OCC(=O)Nc2ccc(-c3nc4ncccc4o3)cc2)ccc1Cl | / | / | / | / | / | 63.1*
Cc1ccc(N(CCCCN2C(=O)c3ccccc3C2=O)C(=O)c2cccc(C(F)(F)F)c2)cc1 | / | / | / | / | / | 7.7
N#Cc1c(NCCCO)nc(-c2ccccc2)c2c1CCCC2 | 9.0 | 47.0* | 6.0 | 5.3 | 1.7 | 3.9
CN(C)c1ccc(C2C=C(c3ccc(Cl)cc3OC(F)F)Nc3ncnn32)cc1 (stereo unspecified) | 3.1 | 31.3* | -10.0 | 96.4* | 1.2 | 2.3
C=CCc1cccc2cc(C(=O)Nc3ccc(S(=O)(=O)Nc4nnc(CC)s4)cc3)c(=O)oc12 | / | / | / | / | / | 102.6*
COC(=O)c1c(NC(=O)C2C(C=C(Cl)Cl)C2(C)C)sc2c1CCCC2 (stereo unspecified) | / | / | / | / | / | 6.2
